A short description of series [1]: Hydrolytic stability of the compound in aqueous buffer at pH 7.4 after 48 hrs by HPLC analysis. Format: physicochemical. Particulars: pH 7.4, 48 h. In outline:
(§1)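 Compound added from DMSO stock to 100 mM buffer (phosphate at pH 3 and 7.4, acetate at pH 5), final 3 nmol/mL. Sampled at set times up to 48 h, in triplicate. Parent compound and ciprofloxacin/formylciprofloxacin quantified by isocratic RP-18 HPLC with fluorescence detection (276/442 nm). Half-life given with 95% confidence intervals.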

The nature of series [2]: Hydrolytic stability of the compound in aqueous buffer assessed as half life at pH 3 after 48 hrs by HPLC analysis. Format: physicochemical. In short, it runs like this: as §1
A short description of series [3]: Hydrolytic stability of the compound in aqueous buffer assessed as half life at pH 5 after 48 hrs by HPLC analysis. The format is physicochemical. In outline:
as §1

The nature of series [4]: Metabolic stability in rat plasma assessed as parent compound remaining after 48 hrs by HPLC analysis. Format: ADME, cell-free. Particulars: read-out: Stability. In outline:
(§2)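 Compound spiked into rat plasma from DMSO stock, final 3 nmol/mL. 100 µL aliquots taken at set times and precipitated with an equal volume of acetonitrile. Gradient RP-18 HPLC (phosphate pH 2.0/acetonitrile) with fluorescence detection. Six runs: three to 48 h and three extended to 96 h. Result expressed as % parent compound remaining.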

The nature of series [5]: Metabolic stability in rat plasma assessed as parent compound remaining after 96 hrs by HPLC analysis. Format: ADME, cell-free. Particulars: read-out: Stability. In outline: as §2
Series [6] has as its system Mycobacterium tuberculosis. In words: Antimycobacterial activity against Mycobacterium tuberculosis H37Rv ATCC 27294 after 28 days by colony forming unit determination. Particulars: H37Rv ATCC 27294, 672 h. Format: functional. In outline: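 Compounds added to Sula liquid medium as DMSO solutions (DMSO at most 2%), incubated at 37 °C for 28 days. MIC is the lowest concentration giving visible growth inhibition. Activity was confirmed by CFU counts after subculture onto drug-free Löwenstein-Jensen solid medium.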

A short description of series [7]: Selectivity index, ratio of IC50 for human HepG2 cells to MIC for Mycobacterium tuberculosis H37Rv ATCC 27294. Format: functional.
Series [8] relates to Mycobacterium avium. The series is described as follows: Antimycobacterial activity against Mycobacterium avium CNTC 330/88 after 14 days. Format: functional. Particulars: CNTC 330/88, 336 h.
The test system of series [9] is Mycobacterium avium. In words: Antimycobacterial activity against Mycobacterium avium CNTC 330/88 after 21 days. Format: functional. Particulars: CNTC 330/88, 504 h.
Series [10] relates to Mycobacterium kansasii. In words: Antimycobacterial activity against Mycobacterium kansasii CNTC My 235/80 after 7 days. The format is functional. Particulars: CNTC My 235/80, 168 h.
Series [11] has as its system Mycobacterium kansasii. The series is described as follows: Antimycobacterial activity against Mycobacterium kansasii CNTC My 235/80 after 14 days. The format is functional. Particulars: CNTC My 235/80, 336 h.
The subject of series [12] is Mycobacterium kansasii. In words: Antimycobacterial activity against Mycobacterium kansasii CNTC My 235/80 after 21 days. Format: functional. Particulars: CNTC My 235/80, 504 h.
Series [13] concerns Mycobacterium kansasii. In words: Antimycobacterial activity against Mycobacterium kansasii CNTC 6509/96 after 7 days. The format is functional. Particulars: CNTC 6509/96, 168 h.
Series [14] deals with Mycobacterium kansasii. The series is described as follows: Antimycobacterial activity against Mycobacterium kansasii CNTC 6509/96 after 14 days. Particulars: CNTC 6509/96, 336 h. The format is functional.
The test system of series [15] is Mycobacterium kansasii. In words: Antimycobacterial activity against Mycobacterium kansasii CNTC 6509/96 after 21 days. The format is functional. Particulars: CNTC 6509/96, 504 h.
Another series relates to HepG2. The series is described as follows: Cytotoxicity against human HepG2 cells measured after overnight incubation by MTT assay. Format: cell-based. In short, it runs like this:
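HepG2 cells in phenol-red-free RPMI-1640 with 10% FCS, 2 mM L-glutamine and gentamycin, seeded at 5 × 10³ per well. After 24 h at 37 °C, cells were exposed overnight to compound in serum-free medium. MTT (2 mg/mL) for 4 h, formazan dissolved in DMSO, read as OD540 minus OD620. % cytotoxicity versus untreated controls; IC50 taken from dose-response curves. Two independent experiments, 4–8 parallel measurements.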
On the technique in general: Formazan colour is commonly taken as a measure of viable cells.

The subject of another series is PBMC. In words: Cytotoxicity against human PBMC measured after overnight incubation by MTT assay. The format is cell-based. In short, it runs like this: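 Freshly prepared human PBMC in phenol-red-free RPMI-1640 with 10% FCS, 2 mM L-glutamine and gentamycin, 2.0 × 10⁵ cells per well. After 24 h at 37 °C, overnight compound exposure in serum-free medium. MTT for 4 h, formazan in DMSO, OD540 minus OD620. % cytotoxicity versus controls; IC50 from dose-response curves. Two independent experiments.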

Another series relates to SH-SY5Y. The series is described as follows: Cytotoxicity against human SH-SY5Y cells measured after overnight incubation by MTT assay. The format is cell-based. In outline:
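SH-SY5Y neuroblastoma cells in phenol-red-free DMEM with 10% FCS, 2 mM L-glutamine, gentamycin and 1% NEAA, 7.5 × 10³ per well. After 24 h at 37 °C, overnight compound exposure in serum-free medium. MTT readout (OD540 minus OD620) against untreated controls; IC50 from dose-response curves. Two independent experiments.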

pIC50: −log10 of the molar value. ≈ marks a conversion by molar mass, not a printed value.

The half-life is the time needed for the level to fall by half in the phase considered. Usually MIC stands for the lowest concentration found to suppress growth. By pIC50 is commonly meant the IC50 on a negative log10 scale, so that one unit is a factor of ten. For the molecule `O=C(N/N=C/N1CCN(c2cc3c(cc2F)c(=O)c(C(=O)O)cn3C2CC2)CC1)c1ccc(F)cc1`, the Stability result in series [1] was “Stable”. The half-life in [2] was 2.9 h; in series [3], 11.8 h. Moreover, in series [4], the remaining at 48 h is 87%. Besides, the remaining at 96 h in series [5] amounted to 82%. Moreover, the MIC came to 1 µg/mL (≈ 2.02 µM) in series [6]; 62.5 µM (≈ 31 µg/mL) in the series on Mycobacterium avium [8]; 125 µM (≈ 61.9 µg/mL) with Mycobacterium avium [9]; 4 µM (≈ 1.98 µg/mL) against Mycobacterium kansasii [10]; 4 µM (≈ 1.98 µg/mL) in the series on Mycobacterium kansasii [11]; 8 µM (≈ 3.96 µg/mL) against Mycobacterium kansasii [12]. In addition, the MIC against Mycobacterium kansasii [13] stood at 8 µM (≈ 3.96 µg/mL); with Mycobacterium kansasii [14], 8 µM (≈ 3.96 µg/mL); against Mycobacterium kansasii [15], 16 µM (≈ 7.93 µg/mL). Besides, in series [7], the “Selectivity Index” value was determined as 634.29. The pIC50 in the series on HepG2 was under 2.89; in the series with PBMC, under 3.12.
`CCn1cc(C(=O)O)c(=O)c2cc(F)c(N3CCNCC3)cc21` [NORFLOXACIN]: the MIC came out at 5 µg/mL (≈ 15.7 µM) in series [6]; 125 µM (≈ 39.9 µg/mL) in the series on Mycobacterium avium [8]; 250 µM (≈ 79.8 µg/mL) against Mycobacterium avium [9]; 8 µM (≈ 2.55 µg/mL) in the series on Mycobacterium kansasii [10]; 16 µM (≈ 5.11 µg/mL) against Mycobacterium kansasii [11]; 16 µM (≈ 5.11 µg/mL) in the series on Mycobacterium kansasii [12]. In addition, the values for the MIC in the series with Mycobacterium kansasii [13], in the series with Mycobacterium kansasii [14] and with Mycobacterium kansasii [15] were 2 µM (≈ 0.639 µg/mL), 8 µM (≈ 2.55 µg/mL) and 8 µM (≈ 2.55 µg/mL), respectively. In addition, in [7], the “Selectivity Index” value was determined as 31.85. Moreover, the pIC50 with HepG2, in the series with PBMC and with SH-SY5Y was under 3.30 throughout.

The values are drawn from ChEMBL document CHEMBL1828506, “New fluorine-containing hydrazones active against MDR-tuberculosis” (Eur J Med Chem, 2011).
